pIC50: −log10 of the molar value.

Data set [1] can be described thus: cells. Conditions: Homo sapiens, MCF-10A, 24 h; call rule not given here.
The subject of data set [2] is MDA-MB-231. In words: cells. Conditions: Homo sapiens, MDA-MB-231, 72 h.
Data set [3] relates to MDA-MB-468. In words: cells. Particulars: Homo sapiens, MDA-MB-468, 72 h.
Data set [4] addresses Hepatocyte growth factor receptor (Homo sapiens, UniProt P08581). Nature of the data set: Inhibition of recombinant human N-terminal His-tagged cytoplasmic c-MET kinase domain (956 to 1390 residues) phosphorylation expressed in baculovirus expression system using Tyr peptide-6 substrate incubated for 1 hr in presence of ATP by Z-Lyte assay.
The test system of data set [5] is MDA-MB-231. In words: cells. Conditions: Homo sapiens, MDA-MB-231, 24 h.
The subject of data set [6] is MDA-MB-231. In words: Antiproliferative activity against human MDA-MB-231 spheroids expressing c-MET assessed as inhibition of HGF-induced spheroid growth measured every 4 hrs for 72 hrs by cell tracker red dye based 3D spheroid disaggregation assay. The data set is classed as functional. Summed up: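 CellTracker Red-labelled cells, 1,000/well in ultra-low-attachment round-bottom wells with phenol-red-free DMEM, 10% FBS, 5% Matrigel; single spheroid formed over 24 h, then HGF stimulation with compound or DMSO; imaged every 4 h for 72 h at 37°C; average red-object area gives fold increase in spheroid size; 8 spheroids/group, repeated twice.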

The nature of data set [7]: Cytotoxicity against human MCF10A cells assessed as inhibition of HGF-induced cell growth up to 80 uM incubated for 24 hrs by MTT assay. The data set is classed as cell-based. Conditions: mcf-10a.
Data set [8] deals with MDA-MB-231. In words: Effect on total c-MET protein level in human MDA-MB-231 cells at 1 to 10 uM after 72 hrs by Western blot analysis. Conditions: mda-mb-231, 72 h. Summed up: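 HGF-stimulated cells treated 72 h with 1, 5 or 10 µM or vehicle; RIPA lysates, BCA-normalised, SDS-PAGE, PVDF, blocked in 2% BSA/TBST; primary antibodies (1:1,000) overnight at 4°C against total c-Met and phospho-c-Met Y1234/1235, HRP secondary, ECL detection; β-tubulin loading control.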
(A western blot detects proteins with antibodies after separation by electrophoresis.)

The test system of data set [9] is MDA-MB-468. In words: Antiproliferative activity against human MDA-MB-468 cells expressing c-MET assessed as inhibition of HGF-induced cell growth incubated for 72 hrs by MTT assay. On the technique in general: Tetrazolium assays rely on reduction of a dye to a coloured formazan, in cell work by metabolically active cells.
Data set [10] concerns MDA-MB-231. In words: Antiproliferative activity against human MDA-MB-231 cells expressing c-MET assessed as inhibition of HGF-induced cell growth incubated for 72 hrs by MTT assay.

Broadly, the pIC50 is the IC50 on a negative log10 scale, so that one unit is a factor of ten. Take `COc1cc(/C=C/C(=O)OCCc2ccc(N)nc2)ccc1O`: the pIC50 in data set [1] was 3.67.

`COc1cc(/C=C/c2nc(-c3ccc(O)cc3)no2)cc(OC)c1O`: the pIC50 in data set [2] is 4.14; in data set [3], 4.10; in [4], less than 4.70; in data set [5] it was 4.79.

In data set [1], `COc1cc(/C=C/C(=O)OCCCc2ccc(O)cc2)ccc1O` had a negative-log IC50 (pIC50) of 3.72.

In the case of `COc1cc(CCC(=O)OCCc2ccc(O)cc2)cc(OC)c1O`, the pIC50 in [2] was 4.04; in [3] it was 4.04; in data set [4], less than 4.70; in data set [5] it was less than 4.30.

Take `COc1cc(/C=C(\C#N)C(=O)OCCc2ccc(O)cc2)cc(Br)c1O`: the pIC50 in [2] was 4.08; in data set [3] it was 4.05; in data set [4], less than 4.70; in data set [5] it was 4.39.

Regarding `COc1cc(/C=C/C=N/CCc2ccc(O)cc2)cc(OC)c1O`, the pIC50 in data set [2] was 4.05; in [3], 4.04; in [4] it was less than 4.70; in data set [5], 5.34.

For the molecule `COc1cc(/C=C/C(=O)OCCc2ccc(O)c(O)c2)ccc1N`, the pIC50 in data set [1] is 3.61.

Regarding `COc1cc(C=C(S)C(=O)OCCc2ccc(O)cc2)ccc1O`, the pIC50 in data set [2] was 4.16; in data set [3] it was 4.13; in data set [4], less than 4.70; in data set [5], 4.52.

`COc1cc(/C=C/COC(=O)/C=C/c2ccc(O)c(OC)c2)ccc1O`: the pIC50 in data set [2] is 4.65; in data set [3], 4.59; in [4], less than 4.70; in data set [5], 4.70.

Regarding `O=C(/C=C/c1ccc(O)cc1)OCCc1ccc(O)c(O)c1`, the pIC50 was 4.80 in [2], 4.69 in data set [3], less than 4.70 in data set [4] and 4.90 in data set [5].

As to `COc1cc(/C=C\C(=O)OCCc2ccc(OC)c(OC)c2)ccc1O`, the pIC50 in data set [2] was 5.09; in data set [1], 3.65; in data set [3] it was 5.00; in data set [4] it was less than 4.70; in [5] it was 5.21.

For `COc1cc(/C=C/C(=O)Oc2ccc(O)cc2C(C)=O)ccc1O`, the pIC50 in [2] is 4.97; in [3] it was 4.85; in [4], less than 4.70; in data set [5], 5.08.

Regarding `COc1cc(/C=C/COC(=O)/C=C/c2cc(OC)c(O)c(OC)c2)ccc1O`, the pIC50 in data set [2] is 4.55; in data set [3], 4.51; in data set [4] it was less than 4.70; in [5] it was 4.73.

As to `COc1ccc(CCOC(=O)/C=C/c2cc(OC)c(O)c(OC)c2)cc1OC`, the pIC50 in data set [2] is 5.04; in data set [1] it was 3.67; in data set [3], 5.07; in data set [4], less than 4.70; in data set [5], 5.11.

As to `COc1cc(/C=C/C(=O)OCCc2ccc(OC)c(OC)c2)ccc1O`, the pIC50 in data set [2] was 5.14; in data set [1] it was 3.56; in data set [3] it was 5.05; in data set [4] it was less than 4.70; in data set [5], 5.27.

Molecule `COc1cc(/C=C/C(=O)OCc2cc(OC)c(O)c(OC)c2)cc(OC)c1O` had a pIC50 in data set [1] of 3.77.

As for `COc1cc(/C=C/C(=O)OCCc2ccc(O)c(N)c2)cc(OC)c1O`, the pIC50 in [1] is 3.73.

`COc1cc(/C=C/C(=O)OCc2cc(OC)c(O)c(OC)c2)ccc1O`: the pIC50 in data set [1] is 3.78.

As for `COc1cc(/C=C/C(=O)NCCc2ccc(O)cc2)cc(OC)c1O` [TRANS-N-SINAPOYLTYRAMINE], the pIC50 in data set [2] was 4.14; in data set [3] it was 4.10; in data set [4], less than 4.70; in [5], less than 4.30.

With `COc1cc(/C=C/C(=O)OCCc2ccc(N)nc2)cc(OC)c1O`, the pIC50 in [1] was 3.68.

On to `COc1cc(/C=C/C(=O)Oc2ccc(O)cc2C(C)=O)cc(OC)c1O`, for which the pIC50 is 4.93 in data set [2], 4.80 in [3], less than 4.70 in data set [4] and 5.09 in [5].

For `COc1cc(CCOC(=O)/C=C/c2cc(OC)c(O)c(OC)c2)ccc1O`, the “growth inhibition (GI)” value in data set [6], in [9] and in data set [10] was “Dose-dependent effect” throughout. The Activity result in data set [7] and in data set [8] was “Non-toxic” in each case.

`COc1cc(/C=C/C(=O)OCCCc2ccc(O)cc2)cc(OC)c1O`: the pIC50 in data set [1] was 3.69.

For `COc1ccc(CCOC(=O)/C=C\c2cc(OC)c(O)c(OC)c2)cc1OC`, the pIC50 in data set [2] is 5.00; in data set [3] it was 4.98; in data set [4] it was less than 4.70; in data set [5] it was 5.09.

On to `COC(=O)C1=CO[C@@H](C)[C@@H](C=O)[C@@H]1CC(=O)OCCc1ccc(O)cc1`, for which the pIC50 is 4.09 in data set [2], 4.03 in data set [3], less than 4.70 in data set [4] and 4.86 in [5].

Turning to `OCCc1ccc(O)cc1` [TYROSOL], the pIC50 in data set [2] is less than 4.00; in data set [3] it was less than 4.00; in data set [4] it was less than 4.70; in [5], less than 4.30.

Source of the values: ChEMBL document CHEMBL3822450, “Novel c-Met inhibitory olive secoiridoid semisynthetic analogs for the control of invasive breast cancer” (Eur J Med Chem, 2016).
